# From PubChem BioAssay
# This is a sample that favours compounds with a hit; in the whole collection about 2.7% have one here.
# Rpn11 inh = blocks the human proteasome subunit Rpn11. O00487. human 26S proteasome, Ub4-pepOG fluorescence polarization; 20S core pre-blocked with epoxomicin. inhibition, % at 20 µM. 0.59% of 360,000 active;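 active = inhibition at 20 µM, scaled to each plate's controls, above about 33%, limit read from the data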
# PP1 counter = counter-screen for PP5 inhibitors: inhibitors of human PP1-alpha | purified PP1alpha, OMFP fluorescence | AID 2235 | inhibition, % at 6.7 µM | 0.9% of 320,000 active;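 active = inhibition above the mean inhibition of all tested compounds plus 3 SD, computed separately for each screening campaign, cut at about 15% in these data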
# CSN deneddyl inh = CSN deneddylation inhibition. Q92905. Purified CSN, SCF-Nedd8-OG deneddylation, fluorescence polarization. 0.38% of 360,000 active. inhibition, % at 12.5 µM. AID 651999;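 active = pattern-corrected inhibition above about 35%, with an unprinted fluorescence ratio check between 0.5 and 1.5, limit read from the data, passing the limit was not always enough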;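 also: 0% = enzyme with substrate and 100% = substrate without enzyme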
# Target sequence (Q92905 whole entry, looked up, one chain of several): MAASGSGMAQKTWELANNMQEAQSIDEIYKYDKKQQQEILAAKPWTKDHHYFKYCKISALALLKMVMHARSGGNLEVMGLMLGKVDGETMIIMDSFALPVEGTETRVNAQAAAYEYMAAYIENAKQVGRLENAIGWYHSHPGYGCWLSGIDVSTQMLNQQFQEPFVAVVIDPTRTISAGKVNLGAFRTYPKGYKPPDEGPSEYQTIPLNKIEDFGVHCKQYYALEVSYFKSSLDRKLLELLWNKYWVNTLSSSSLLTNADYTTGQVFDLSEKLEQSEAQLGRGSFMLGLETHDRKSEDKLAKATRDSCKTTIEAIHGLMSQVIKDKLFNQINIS
#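 Assay system: purified human Csn5 enzyme expressed in HEK293T cells; Input: 0.24 nM Csn5 enzyme, final concentration; Reagent: 10 nM SCFSkp2-Nedd8OG; Compound dosing: 12.5 µM single point; Times: reaction 90 min, room temperature; Technique: fluorescence polarization readout.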
# TPT1 inh = C. albicans TPT1 enzyme inhibition. 0.81% of 300,000 active. inhibition, % at 5 µM. recombinant caTPT1, FP RNA substrate dephosphorylation;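 active = inhibition above the mean of all tested compounds plus 3 SD, set per screening campaign, cut at about 24% in these data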;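 also: plate controls were DMSO alone for no effect and ferristatin control at 100 nM for full effect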
# HNF4A DNA FP = change in binding of human HNF4 alpha to DNA; activity change, % at 10 µM; P41235; 0.3% of 360,000 active; HNF4a-FITC DNA binding, fluorescence polarization, 1 h; in the data active = activity change above about 30%, passing the limit was not always enough
# NadD inh = blocks S. aureus nicotinate mononucleotide adenylyltransferase. purified NadD enzyme, colorimetric absorbance read-out. inhibition, % at 20 µM. 0.78% of 360,000 active; in the data active = inhibition above about 26%
# Active calls of the source: *; x = not tested or not shown.
SMILES,Rpn11 inh,PP1 counter,CSN deneddyl inh,TPT1 inh,HNF4A DNA FP,NadD inh
Cc1ccccc1OCC(=O)NNC(=S)NC(=O)c1ccco1,6,17*,-6,0,5,9
O=C(NCc1ccc(F)cc1)c1cc(C2CCCCN2C(=O)OCCF)on1 (centres undefined),-1,x,1,x,5,-2
CC1CC(=O)N(c2ccc(NCc3ccc(Cl)cc3)c([N+](=O)[O-])c2)C1=O (centres undefined),x,1,39*,1,-3,-7
O=C(Cn1cncc1-c1ccc([N+](=O)[O-])cc1)Nc1cccc2ccccc12,-2,21*,-7,1,-1,9
N#C/C(=C\c1ccc([N+](=O)[O-])o1)c1nc2ccccc2[nH]1,x,-3,x,29*,x,x
CSCCC(NC(=O)c1ccc([N+](=O)[O-])cc1Cl)C(=O)OCC(=O)NC1CCCC(C)C1C (centres undefined),-4,0,-1,-3,2,-8
Cc1c(N=Nc2c(-c3ccc([N+](=O)[O-])cc3)[nH]n(C(N)=S)c2=O)cccc1[N+](=O)[O-],17,x,7,x,-28,81*
O=C(COc1ccc(Cl)cc1)NCCNC(=O)c1ccccn1,6,-2,1,-3,55*,0
CC[C@H](C)[C@H](NC(=O)OCc1ccccc1)C(=O)OCC(=O)N1CCN(c2ccc(OC)cc2)CC1,3,x,2,x,1,3
CC(C)(C)c1ccc(S(=O)(=O)/N=C2\C=C(NS(=O)(=O)c3ccccc3)C(=O)c3ccccc32)cc1,14,2,5,-5,1,40*
CCc1ccc(N2CC(C(=O)N/N=C/c3ccccc3)CC2=O)cc1 (centres undefined),2,-6,-3,2,3,0
CCOc1cc(/C=N/NC(=O)Cn2nc([N+](=O)[O-])cc2C)cc(Br)c1OCc1ccccc1C,-10,1,1,0,-5,23
CCn1c(C)cc(/C=C2\NC(=O)N(CC(=O)Nc3cccc(C)c3)C2=O)c1C,5,7,10,8,2,43*
CCOc1ccc(/C(O)=C2/C(=O)C(=O)N(CCN(CC)CC)C2c2ccco2)cc1 (centres undefined),-1,-1,-6,-2,2,-1
CC(=O)Nc1ccc(S(=O)(=O)c2ccc(C)cc2)cc1,0,-2,5,-1,34*,1
Oc1ccc(C[C@@H]2CNC(=S)N2CCc2cc(C(F)(F)F)cc(C(F)(F)F)c2)cc1,6,-2,1,-4,-8,-1
Cc1noc(NS(=O)(=O)c2ccc(NS(=O)(=O)c3ccc(C(C)(C)C)cc3)cc2)c1C,-15,x,-6,x,-1,-2
CCOC(=O)C1=C(C)N=c2sc(=Cc3ccc(OCC(=O)O)cc3)c(=O)n2C1c1ccc(SC)cc1 (centres undefined),45*,x,38*,x,6,26
COc1ccc(Cl)cc1C(Nc1cccnc1)c1ccc2cccnc2c1O (centres undefined),20,17*,-6,0,0,40*
O=c1[nH]c2ccccc2nc1-c1nnnn1Cc1ccccc1,x,x,-7,x,0,5
CCOC(=O)N1CCN(S(=O)(=O)c2ccc(C(=O)Nc3nnc(CC)o3)cc2)CC1,-1,15,-10,-3,-1,11
NS(=O)(=O)c1ccc(CCNc2nc3c(-c4cccc(F)c4)nnn3c3ccccc23)cc1,28,-2,20,-1,6,30
FC(F)(F)c1ccc(C2[C@H]3CN(Cc4cccnc4)[C@H](c4ccccc4)C34CC2(c2ccccc2)C4)cc1 (some centres undefined),6,16*,2,0,0,18
COc1ccc(OC)c(NC(=O)Cn2c(=O)n(CC3CCCO3)c(=O)c3cc(OC)c(OC)cc32)c1 (centres undefined),0,-2,9,0,2,2
O=C(NC(=S)Nc1ccc2[nH]c(=O)[nH]c2c1)c1ccccc1Cl,11,1,2,0,3,-2
SMILES,Rpn11 inh,PP1 counter,CSN deneddyl inh,TPT1 inh,HNF4A DNA FP,NadD inh
O=C(/C=C/c1ccco1)NC(=S)Nc1nc(-c2ccc(Cl)cc2)cs1,19,-2,9,3,6,24
Cc1ccc(N=Cc2cc(Cc3ccccc3Cl)cc([N+](=O)[O-])c2O)c(O)c1,-4,14,23,14,4,42*
COc1cc(Cl)c(C)cc1NC(=O)CN1CCN(C(=O)c2cccs2)CC1,1,x,1,x,1,4
COc1cccc(C2/C(=C(/O)c3ccc(C)cc3)C(=O)C(=O)N2Cc2ccco2)c1 (centres undefined),-1,16*,-6,0,2,11
Cc1ccc(C2c3c(C)nn(-c4ccc([N+](=O)[O-])cc4)c3N=C3C(=O)Nc4ccccc4N32)cc1 (centres undefined),x,14,x,3,x,x
COc1ccc(OCC(=O)Nc2nnc(S(=O)(=O)N3CCCCCC3)s2)cc1,-8,-3,5,1,1,11
O=C(NCCC1=CCCCC1)c1c(O)nc2ccccn2c1=O,-3,15*,1,-5,-3,8
COc1ccc2c(CN3CCN(c4ccccc4OC)CC3)cc(=O)oc2c1,4,x,74*,x,11,5
O=C(O)c1cccc(-c2ccc(/C=C3/SC(=Nc4ccccc4)N(Cc4cccnc4)C3=O)o2)c1,-32,x,22,x,-13,32*
C(=N/n1c2ccccc2c2ccccc21)/c1ccco1,2,-1,0,2,1,-1
COc1ccccc1N1CCN(Cc2ccc(O)c3ncccc23)CC1,8,15*,-1,-3,-1,-8
O=C1c2cccnc2-c2ncccc21,-5,6,2,-4,-1,-7
Cc1ccc(C(=O)Nc2ccccc2C(=O)O)cc1S(=O)(=O)Nc1ccc(Br)cc1,14,16*,3,-7,-8,6
O=C1/C(=C/c2ccco2)SC(=S)N1CC1CCCO1 (centres undefined),7,4,27,8,-2,7
C[C@H](CO)N1C[C@H](C)[C@@H](CN(C)C(=O)Nc2ccc3c(c2)OCO3)Oc2c(NC(=O)Nc3ccc4c(c3)OCO4)cccc2C1=O,-2,x,1,x,3,3
O=C(Nc1ccccc1)c1oc2ccccc2c1NC(=O)C1CC1,0,2,-1,1,61*,-11
Cc1nn(C)c(C(=O)Nc2c(C)nn(Cc3c(F)c(F)c(F)c(F)c3F)c2C)c1Br,6,x,5,x,-3,0
COc1cc(C2C(C(=O)c3ccco3)=C(O)C(=O)N2CCc2ccccc2)ccc1O (centres undefined),6,15*,4,1,-4,6
N=C(N)SCc1ccc(Cl)cc1Cl,-5,15*,-2,1,1,-6
N#Cc1c(N)sc(=S)c2c1CCN(Cc1ccccc1)C2,x,20*,x,18,x,x
COC(=O)c1cccc(C23CC4(C2)[C@H](CN(Cc2cccnc2)[C@@H]4c2ccccc2)C3c2ccccc2)c1 (some centres undefined),4,16*,2,0,10,14
COC(=O)c1c(C)[nH]c(O)c1C=Nc1ccc(C(C)C)cc1,36,0,53*,9,3,-3
